A selection: hits, their analogues and other compounds. The true share with any hit is near 2.6%.
ASAP1 GAP inh: ASAP1 ArfGAP inhibition; ASAP1-stimulated ARF1 GTP hydrolysis, GDP FP detection; Q9ULH1; 360,000 tested, 0.19% active; inhibition, % at 16.5 µM; AID 624377; in the data active = inhibition above about 25%;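 also: 0% = vehicle with enzyme and substrate and 100% = no enzyme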
Target sequence (Q9ULH1 325-724 limits assumed): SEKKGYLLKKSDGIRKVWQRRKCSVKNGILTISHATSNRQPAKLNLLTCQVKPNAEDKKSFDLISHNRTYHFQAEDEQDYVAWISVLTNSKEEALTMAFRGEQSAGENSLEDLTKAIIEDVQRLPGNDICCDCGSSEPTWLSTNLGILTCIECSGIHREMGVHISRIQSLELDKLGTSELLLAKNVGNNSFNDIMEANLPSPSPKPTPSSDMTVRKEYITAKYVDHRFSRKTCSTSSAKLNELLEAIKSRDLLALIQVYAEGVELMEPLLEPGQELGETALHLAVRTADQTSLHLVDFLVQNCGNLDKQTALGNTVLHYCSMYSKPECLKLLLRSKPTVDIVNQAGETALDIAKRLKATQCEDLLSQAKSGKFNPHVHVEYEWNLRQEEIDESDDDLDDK
SMARCA2 act: SMARCA2 function activation, primary screen | MG213 cells, MMTV-luciferase reporter, dexamethasone, overnight | 370,000 tested, 1% active | activation, % at 9.1 µM; in the data active = activation above about 7.8%;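 also: 0% = vehicle wells and 100% = reference activator wells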
esBAF inh: SWI/SNF esBAF complex inhibition. mouse ES cells, Bmi1-luciferase knock-in reporter, 24 h; 100% = twice the neutral-well signal. reporter increase, % at 12.5 µM. 350,000 tested, 2% active. AID 602393; in the data active = activation above about 40%; inconclusive = no clear call, values can overlap the other calls;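 also: 0% = median of the plate's neutral control wells and 100% = double that signal; a rise in the Bmi1 reporter signal indicates esBAF inhibition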
ARFGAP1 inhibitor: inhibitors of rat ARFGAP1; Arfgap1-stimulated ARF1 GTP hydrolysis, GDP FP detection; AID 651572; inhibition, % at 16.5 µM; Q62848; 360,000 tested, 0.26% active;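 active = inhibition above a per-plate limit, mean inhibition of low control wells plus 3 SD, cut at about 25% in these data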;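 also: 0% = DMSO wells with enzyme and 100% = wells lacking Arfgap1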
Target sequence (Q62848 1-136 limits assumed): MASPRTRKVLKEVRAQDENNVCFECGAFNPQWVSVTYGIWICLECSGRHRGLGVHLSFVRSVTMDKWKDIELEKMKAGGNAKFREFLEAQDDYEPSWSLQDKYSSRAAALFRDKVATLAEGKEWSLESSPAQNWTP
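Material – truncated rat Arfgap1 GAP domain · Buffer or medium – HEPES-based buffer, pH 7.5 · Reagent – human ARF1(Δ1-17)-GTP substrate · Dosing – 16.5 µM single point, 1.26% DMSO · Schedule – GTP hydrolysis reaction 2 h at 25 °C · Technique – GDP detection by fluorescence polarization · Benchmarks – No-Arfgap1 wells (100%) versus DMSO full-reaction wells (0%) · Repeats – single replicate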
SMARCA2 act conf: confirmation of SMARCA2 (BRM) function activators. shares compounds with SMARCA2 act. MG213 cells, MMTV-luciferase with dexamethasone, luminescence, overnight; MG213 cells expressing E1A, Rb sequestered; DMSO wells 0%, reference activator 100%. activation, % at 9.1 µM. 3,500 tested, 30% active;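 active = activation above its plate's cutoff, the mean activation of tested wells plus 3 SD, cut at about 7.9% in these data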
GAL4-VP16 Luc: activates GAL4-VP16 luciferase, flagging SMARCA2 activator hits; shares compounds with SMARCA2 act; HEK293 GAL4-VP16 pG5luc reporter, luciferase luminescence; scaled: DMSO wells 0%, SAHA wells 100%; activation, % at 9.1 µM; 3,500 tested, 41% active; AID 686939;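 active = activation above the solvent-only control well mean plus 3 SD, averaged across control plates, cut at about 5.2% in these data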
* marks the source's active call; other numbers are inactive results; ? = inconclusive; · = no result shown.

SMILES	ASAP1 GAP inh	SMARCA2 act	esBAF inh	ARFGAP1 inhibitor	SMARCA2 act conf	GAL4-VP16 Luc
COc1ccc(-c2nnc(SCC(=O)Nc3cccc(Cl)c3)o2)cc1	0	12*	33	-1	1	7.2*
O=c1[nH]c(CSc2nc3ccccc3s2)nc2ccccc12	0	8.4*	47*	6	3	4
Cc1ccc(CSc2nnc(-c3ccccn3)n2N)cc1	-3	2	·	-12	·	·
Cc1ccc(Nc2nc(N)nc(CN3CCN(C(=O)c4ccco4)CC3)n2)cc1Cl	5	8.5*	·	9	1	1
CCOc1ccc(-c2c(=O)n(OCc3ccccn3)c3ccccc3[n+]2[O-])cc1	-9	4	19	9	·	·
Cc1cccc(-n2c(C)cc(C(=O)NC3CCCCC3)c2C)c1	-10	2	16	0	·	·
Oc1c(Cl)cc(Cl)cc1CNc1ccc(Br)cn1	12	3	·	6	·	·
COCCn1c(=O)[nH]c2cc(C(=O)Nc3nnc(C)s3)ccc21	-10	8.2*	1	-4	4	3
Fc1cc(F)c2nc(N3CCCC3)sc2c1	-6	8.4*	·	2	4	5
O=C(COc1ccccc1Cl)OCC(=O)N1CCN(S(=O)(=O)c2ccccc2)CC1	10	11*	-9	-3	-2	0
C(=C\c1ccc2ccccc2n1)/c1ccccc1	14	1	-53	-2	·	·
CS(=O)(=O)Nc1cccc(C2=NN(S(C)(=O)=O)C(c3ccc4c(c3)OCO4)C2)c1 (stereo not drawn)	-1	9.1*	·	14	6	7.1*
CN(C)C=Nc1ncc2c3ccccc3n(CCN(C)C)c2c1C#N	3	1	0	1	·	·
CN1c2ccc(C#Cc3cccnc3)cc2[C@@H]2[C@@H](CCN2S(=O)(=O)c2ccccc2F)[C@H]1CO	·	·	1	·	·	·
O=C1c2ccccc2-c2nc3ccccc3cc21	0	4	11	1	·	·
COc1ccc(C(=O)NNc2ccccc2)cc1	-5	10*	·	8	-1	0
COC(=O)c1cc(C(=O)OC)cc(-n2c(C)cc(C(=O)COC(=O)CNS(=O)(=O)c3ccc(C)cc3)c2C)c1	-4	8.0*	·	14	-1	-1
COc1ccc(-c2nc3nc(C)c(Cc4ccccc4)c(=O)n3[nH]2)cc1	2	8.1*	6	0	3	3
Cc1cccc(-c2nc3cc(NC(=O)C4CCCO4)ccc3o2)c1 (stereo not drawn)	7	1	·	-6	·	·
C/C(=N\Nc1nccnc1Cl)c1ccc(Br)cc1	-12	2	20	-2	·	·
CCCC#Cc1cnc2c(c1)C(=O)N([C@H](C)CO)C[C@H](C)[C@H](CN(C)C(=O)CCN1CCCCC1)O2	·	·	-4	·	·	·
CC(=O)Nc1cccc(NC(=O)CSc2ncc(C(=O)Nc3ccccc3)c(=O)n2C)c1	-2	12*	8	-9	28*	2
COc1cc2c(cc1OC)C(CSc1ccccc1C(=O)O)=NC(C)(C)C2	-4	9.3*	·	-11	9.4*	5.8*
N#CCCN1CCN(C2=NC(=O)/C(=C\c3cccs3)S2)CC1	5	8.8*	·	5	2	-1
O=C(CCc1nnc(CCCc2ccccc2)o1)NC(C1CC1)C1CC1	-13	6	·	-5	·	·
SMILES	ASAP1 GAP inh	SMARCA2 act	esBAF inh	ARFGAP1 inhibitor	SMARCA2 act conf	GAL4-VP16 Luc
CCOc1ccccc1C(=O)N[C@H](C(=O)OCc1csc(CC(=O)Nc2ccc(C)cc2)n1)C(C)C	3	1	·	-7	·	·
c1ccc(COc2ccc(OCCN3CCCC3)cc2)cc1	-1	0	·	4	·	·
C[C@H](CO)N1C[C@H](C)[C@@H](CN(C)Cc2ccccc2F)Oc2cc(C#CCN(C)C)ccc2S1(=O)=O	·	·	-2	·	·	·
CCOc1ccc(NC(=O)Nc2cccc(C(=O)O)c2)cc1	4	11*	-80	3	7	9.3*
CC(CC(=O)Nc1nc2ccccc2[nH]1)n1ccnc1 (stereo not drawn)	11	-2	-6	-1	·	·
CCC(C(=O)Nc1ccc2c(c1)OCCO2)n1nnc2ccccc2c1=O (stereo not drawn)	9	8.7*	59*	10	2	6.1*
S=c1[nH]ncn1/N=C/c1ccc(Br)cc1	-5	0	·	-7	·	·
Cc1ccc(OCc2nc3ccccc3[nH]2)cc1	4	14*	19	0	10*	8.2*
O=C(Cc1csc(Nc2nc(=S)[nH]c3ccccc23)n1)NCCCN1CCN(c2ccccc2F)CC1	1	15*	2	0	9.6*	2
CCOC(=O)C1CCCCN1Cc1cccc(F)c1 (stereo not drawn)	0	8.8*	1	11	1	0
C[C@@H](NC(=O)C[C@@H]1CC[C@H](NC(=O)c2cccnc2)[C@H](CO)O1)c1ccccc1	·	·	-3	·	·	·
Cc1cnc(C(=O)Nc2nnc(C3CC3)s2)cn1	2	8.8*	33	-4	-1	2
CCCNC(=O)Nc1ccc2c(c1)C(=O)N(C)[C@@H]1CC[C@H](CC(=O)NCc3ccccc3)O[C@@H]1CO2	·	·	6	·	·	·
CC(/C=C\c1ccccc1)=C/C(=O)O	10	-4	·	10	·	·
Cc1ccc(S(=O)(=O)c2nc(-c3ccc(F)cc3)oc2N2CCOCC2)cc1	4	12*	-3	7	-2	-1
COCC(=O)N1C[C@@H](C)[C@@H](OC)CN(C)C(=O)c2cc(NS(C)(=O)=O)ccc2OC[C@H]1C	·	·	1	·	·	·
O=C(Nc1nc2ccccc2n1CCN1CCCC1)c1ccc(Cl)cc1	5	9.1*	48*	-4	18*	13*
CCC(C)c1ccc(NC(=O)c2cccnc2)cc1 (stereo not drawn)	5	9.8*	50*	2	8.2*	12*
Fc1cccc(/C=N/Nc2nccnc2Cl)c1	-6	5	-7	-14	·	·
N#C/C(=N\Nc1cccc(F)c1)C(=N)N1CCCCCC1	-2	8.5*	·	13	7	11*
Cc1ccc(S(=O)(=O)N[C@H]2CC[C@@H](CC(=O)NCCN3CCCCC3)O[C@@H]2CO)cc1	·	·	1	·	·	·
CC1CCC(NC(=O)c2cccn2C)CC1 (stereo not drawn)	0	8.8*	8	1	11*	11*
C[C@@H]1CN([C@@H](C)CO)C(=O)c2cccc(NC(=O)c3nc4ccccc4s3)c2O[C@H]1CN(C)Cc1ccc(C(=O)O)cc1	·	·	1	·	·	·
C[C@H](CO)N1C[C@H](C)[C@H](CN(C)Cc2ccc(C(=O)O)cc2)Oc2c(NS(=O)(=O)c3ccccc3)cccc2C1=O	·	·	-2	·	·	·
O=C(c1ccc(F)cc1)c1cc2ccccc2o1	4	11*	64*	3	8	7.4*
CNC[C@H]1Oc2cc(C#CCN(C)C)ccc2S(=O)(=O)N([C@H](C)CO)C[C@H]1C	·	·	-1	·	·	·
CCn1nc(C)c(CNC(=O)Nc2ccc3c(c2)OCO3)c1C	8	9.3*	37	8	1	3

Source: PubChem (several laboratories)
